Test results reported in ChEMBL document CHEMBL1127466, “Synthesis and opioid activity of 7-oxygenated 2,3,4,4a,5,6,7,7a-octahydro-1H-benzofuro[3,2-e]isoquinolin-9-ols” (J Med Chem, 1994).

Species on record: Cavia porcellus
Experiment: Partial agonist potency at 1 uM was measured using Guinea pig ileum preparation
Assay type: functional
Conditions: not given
How it was run: (§1)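 Longitudinal muscle strips from male Hartley guinea pig ileum (250–400 g) in Krebs-Tris at 37 °C, oxygenated. Stimulated electrically at 0.1 Hz, 0.8 ms, supramaximal voltage, under 1 g resting tension. Contractions recorded isometrically after 90 min equilibration, with cumulative dose–response curves for inhibition. Partial agonist response is taken at 1 μM.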

SMILES | Max response
Oc1cccc2c1O[C@H]1[C@H](O)CC[C@@H]3CN(CC4CC4)CC[C@@]231 | 78%

Species on record: Cavia porcellus
Experiment: Ke value was measured as antagonist/ (IC50 ratio - 1)
Assay type: functional
Conditions: not given
How it was run: (§2)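 Ileum strips in the electrically stimulated guinea pig ileum set-up, 37 °C Krebs-Tris. […] IC50 ratio is IC50 with antagonist divided by control IC50 in the same preparation. Ke = [antagonist]/(IC50 ratio – 1).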

SMILES | Ke
Oc1cccc2c1O[C@H]1[C@H](O)CC[C@@H]3CN(CC4CC4)CC[C@@]231 | 13.3 nM

Species on record: Cavia porcellus
Experiment: Ke value was measured as concentration of antagonist/ (IC50 ratio - 1)
Assay type: functional
Conditions: not given
How it was run: as §2

SMILES | Ke
Oc1cccc2c1O[C@H]1[C@@H](O)CC[C@H]3CN(CC4CC4)CC[C@@]231 | 14.1 nM

Target: Kappa-type opioid receptor (Cavia porcellus) (UniProt P41144)
Experiment: (§3) Opioid antagonistic activity was measured against kappa receptor in guinea pig ileal preparation using US-50488 as agonist
Assay type: functional
Conditions: not given
How it was run: (§4)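 Electrically stimulated guinea pig ileum longitudinal muscle strips. After control agonist curves and washout, the test antagonist is applied at 3 nM for 30 min. […] Ke = [antagonist]/(IC50 ratio – 1).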

Kappa-type opioid receptor (Cavia porcellus), sequence (P41144 whole entry): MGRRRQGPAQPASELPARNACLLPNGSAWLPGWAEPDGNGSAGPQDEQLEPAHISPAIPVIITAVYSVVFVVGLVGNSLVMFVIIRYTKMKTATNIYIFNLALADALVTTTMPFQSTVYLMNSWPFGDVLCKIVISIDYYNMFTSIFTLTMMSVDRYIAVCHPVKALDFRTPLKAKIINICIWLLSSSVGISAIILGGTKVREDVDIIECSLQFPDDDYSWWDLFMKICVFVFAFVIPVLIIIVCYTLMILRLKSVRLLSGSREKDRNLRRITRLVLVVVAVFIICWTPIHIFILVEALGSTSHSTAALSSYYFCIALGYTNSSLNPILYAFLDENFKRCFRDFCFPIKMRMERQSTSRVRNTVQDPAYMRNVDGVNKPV

SMILES | Ke
Oc1cccc2c1O[C@H]1[C@H](O)CC[C@@H]3CN(CC4CC4)CC[C@@]231 | 2.3 nM

Species on record: Cavia porcellus
Experiment: Opioid agonistic activity was measured by using Guinea pig ileum bioassay
Assay type: functional
Conditions: not given
How it was run: as §1

SMILES | IC50
Oc1cccc2c1O[C@H]1[C@@H](O)CC[C@H]3CN(CC4CC4)CC[C@@]231 | 2.8 nM

Test system: Mus musculus
Experiment: In vivo analgesic activity was measured by using Antiphenyl quinone Writhing(PQW) test after subcutaneous administration
Assay type: functional
Conditions: sc
How it was run: (§5)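 Fasted male CFI mice, 18–23 g, given coded doses of test compound, then phenylquinone 1.25 mg/kg ip 5 min before the designated test time. Analgesia is scored as complete blockade of writhing over a 10-min observation period starting at test time.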

SMILES | ED50
Oc1cccc2c1O[C@H]1CCC[C@H]3CN(CC4CC4)CC[C@@]231 | 0.025 mg/kg
CN1CC[C@]23c4cccc(O)c4O[C@H]2C(=O)CC[C@H]3C1 | 0.4 mg/kg
COc1cccc2c1O[C@H]1[C@@H](O)CC[C@H]3CN(CC4CC4)CC[C@@]231 | 3 mg/kg
COc1cccc2c1O[C@H]1C(=O)CC[C@H]3CN(CC4CC4)CC[C@@]231 | 0.93 mg/kg
O=C1CC[C@H]2CN(CC3CC3)CC[C@@]23c2cccc(O)c2O[C@@H]13 | 0.15 mg/kg
Oc1cccc2c1O[C@H]1[C@@H](O)CC[C@H]3CN(CC4CC4)CC[C@@]231 | 0.37 mg/kg

Test system: Mus musculus
Experiment: In vivo analgesic activity was measured by using Antiphenyl quinone Writhing(PQW) test after subcutaneous administration; Inactive
Assay type: functional
Conditions: sc
How it was run: as §5

SMILES | ED50
O=C1CC[C@@H]2CN(CC3CC3)CC[C@@]23c2cccc(O)c2O[C@@H]13 | > 5.4 mg/kg
C=CCN1CC[C@]23c4c5ccc(O)c4O[C@H]2C(=O)CC[C@@]3(O)[C@H]1C5 [NALOXONE] | > 100 mg/kg
Oc1cccc2c1O[C@H]1[C@H](O)CC[C@@H]3CN(CC4CC4)CC[C@@]231 | > 4 mg/kg

Test system: Mus musculus
Experiment: Narcotic antagonism was measured by using Anti-Straub tail (AST) test after subcutaneous administration
Assay type: functional
Conditions: sc
How it was run: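 Fasted male CFI mice, 18–23 g, given coded doses of test compound, then desonitazene 0.08 mg/kg ip 5 min before the designated test time. Antagonism is scored as complete blockade of the Straub tail response over a 5-min observation period starting at test time.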

SMILES | ED50
Oc1cccc2c1O[C@H]1CCC[C@H]3CN(CC4CC4)CC[C@@]231 | 0.018 mg/kg
CN1CC[C@]23c4cccc(O)c4O[C@H]2C(=O)CC[C@H]3C1 | 1.4 mg/kg
COc1cccc2c1O[C@H]1[C@@H](O)CC[C@H]3CN(CC4CC4)CC[C@@]231 | 1.4 mg/kg
COc1cccc2c1O[C@H]1C(=O)CC[C@H]3CN(CC4CC4)CC[C@@]231 | 0.34 mg/kg
O=C1CC[C@H]2CN(CC3CC3)CC[C@@]23c2cccc(O)c2O[C@@H]13 | 0.022 mg/kg
O=C1CC[C@@H]2CN(CC3CC3)CC[C@@]23c2cccc(O)c2O[C@@H]13 | 1 mg/kg
C=CCN1CC[C@]23c4c5ccc(O)c4O[C@H]2C(=O)CC[C@@]3(O)[C@H]1C5 [NALOXONE] | 0.02 mg/kg
Oc1cccc2c1O[C@H]1[C@@H](O)CC[C@H]3CN(CC4CC4)CC[C@@]231 | 0.55 mg/kg
Oc1cccc2c1O[C@H]1[C@H](O)CC[C@@H]3CN(CC4CC4)CC[C@@]231 | 0.8 mg/kg

Target: Mu-type opioid receptor (Cavia porcellus) (UniProt P97266)
Experiment: (§6) Opioid antagonistic activity was measured against mu receptor in guinea pig ileal preparation using morphine as agonist
Assay type: functional
Conditions: not given
How it was run: as §4

Mu-type opioid receptor (Cavia porcellus), sequence (P97266 whole entry): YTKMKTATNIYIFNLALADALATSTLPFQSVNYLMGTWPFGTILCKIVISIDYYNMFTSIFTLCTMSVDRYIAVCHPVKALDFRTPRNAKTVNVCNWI

SMILES | Ke
Oc1cccc2c1O[C@H]1[C@H](O)CC[C@@H]3CN(CC4CC4)CC[C@@]231 | 0.57 nM

Target: Mu-type opioid receptor (Cavia porcellus, UniProt P97266)
Experiment: […]
Assay type: organism-based
Conditions: not given
How it was run: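 Brain membranes come from male Hartley guinea pigs, 250–300 g. Values are the mean of three experiments, each done in duplicate.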

Mu-type opioid receptor, sequence (P97266 whole entry): as above

SMILES | Ki
Oc1cccc2c1O[C@H]1CCC[C@H]3CN(CC4CC4)CC[C@@]231 | 0.57 nM
CN1CC[C@]23c4cccc(O)c4O[C@H]2C(=O)CC[C@H]3C1 | 7.8 nM
COc1cccc2c1O[C@H]1[C@@H](O)CC[C@H]3CN(CC4CC4)CC[C@@]231 | 29 nM
COc1cccc2c1O[C@H]1C(=O)CC[C@H]3CN(CC4CC4)CC[C@@]231 | 76 nM
O=C1CC[C@H]2CN(CC3CC3)CC[C@@]23c2cccc(O)c2O[C@@H]13 | 0.25 nM
O=C1CC[C@@H]2CN(CC3CC3)CC[C@@]23c2cccc(O)c2O[C@@H]13 | 19 nM
Oc1cccc2c1O[C@H]1[C@@H](O)CC[C@H]3CN(CC4CC4)CC[C@@]231 | 1.4 nM
Oc1cccc2c1O[C@H]1[C@H](O)CC[C@@H]3CN(CC4CC4)CC[C@@]231 | 3.9 nM

Target: Kappa-type opioid receptor (Cavia porcellus, UniProt P41144)
Experiment: biochemical
Assay type: organism-based
Conditions: not given

Kappa-type opioid receptor, sequence (P41144 whole entry): as the sequence (P41144 whole entry) above

SMILES | Ki
Oc1cccc2c1O[C@H]1CCC[C@H]3CN(CC4CC4)CC[C@@]231 | 1.2 nM
CN1CC[C@]23c4cccc(O)c4O[C@H]2C(=O)CC[C@H]3C1 | 186 nM
COc1cccc2c1O[C@H]1[C@@H](O)CC[C@H]3CN(CC4CC4)CC[C@@]231 | 140 nM
COc1cccc2c1O[C@H]1C(=O)CC[C@H]3CN(CC4CC4)CC[C@@]231 | 1760 nM
O=C1CC[C@H]2CN(CC3CC3)CC[C@@]23c2cccc(O)c2O[C@@H]13 | 1.73 nM
O=C1CC[C@@H]2CN(CC3CC3)CC[C@@]23c2cccc(O)c2O[C@@H]13 | 62 nM
Oc1cccc2c1O[C@H]1[C@@H](O)CC[C@H]3CN(CC4CC4)CC[C@@]231 | 4.9 nM
Oc1cccc2c1O[C@H]1[C@H](O)CC[C@@H]3CN(CC4CC4)CC[C@@]231 | 12 nM

Test system: not listed separately
Experiment: as §6
Assay type: functional
Conditions: not given
How it was run: as §4

SMILES | Ratio
Oc1cccc2c1O[C@H]1[C@H](O)CC[C@@H]3CN(CC4CC4)CC[C@@]231 | 6.3

Test system: not listed separately
Experiment: as §3
Assay type: functional
Conditions: not given
How it was run: as §4

SMILES | Ratio
Oc1cccc2c1O[C@H]1[C@H](O)CC[C@@H]3CN(CC4CC4)CC[C@@]231 | 2.3

Test system: not listed separately
Experiment: Ratio between IC50 of the agonist in presence of naloxone and IC50 of the control
Assay type: functional
Conditions: not given
How it was run: as §2

SMILES | Ratio
Oc1cccc2c1O[C@H]1[C@@H](O)CC[C@H]3CN(CC4CC4)CC[C@@]231 | 8.1
Oc1cccc2c1O[C@H]1[C@H](O)CC[C@@H]3CN(CC4CC4)CC[C@@]231 | 8.5
